Laboratory results taken from ChEMBL document CHEMBL1129436, “Novel peptidyl alpha-keto amide inhibitors of calpains and other cysteine proteases” (J Med Chem, 1996).

How the values were obtained:
[1] = molecular target: T1, Calpain-1 catalytic subunit (Homo sapiens, UniProt P07384); test: Inhibition of the cysteine protease human Calpain 1
T1 sequence (P07384 whole entry): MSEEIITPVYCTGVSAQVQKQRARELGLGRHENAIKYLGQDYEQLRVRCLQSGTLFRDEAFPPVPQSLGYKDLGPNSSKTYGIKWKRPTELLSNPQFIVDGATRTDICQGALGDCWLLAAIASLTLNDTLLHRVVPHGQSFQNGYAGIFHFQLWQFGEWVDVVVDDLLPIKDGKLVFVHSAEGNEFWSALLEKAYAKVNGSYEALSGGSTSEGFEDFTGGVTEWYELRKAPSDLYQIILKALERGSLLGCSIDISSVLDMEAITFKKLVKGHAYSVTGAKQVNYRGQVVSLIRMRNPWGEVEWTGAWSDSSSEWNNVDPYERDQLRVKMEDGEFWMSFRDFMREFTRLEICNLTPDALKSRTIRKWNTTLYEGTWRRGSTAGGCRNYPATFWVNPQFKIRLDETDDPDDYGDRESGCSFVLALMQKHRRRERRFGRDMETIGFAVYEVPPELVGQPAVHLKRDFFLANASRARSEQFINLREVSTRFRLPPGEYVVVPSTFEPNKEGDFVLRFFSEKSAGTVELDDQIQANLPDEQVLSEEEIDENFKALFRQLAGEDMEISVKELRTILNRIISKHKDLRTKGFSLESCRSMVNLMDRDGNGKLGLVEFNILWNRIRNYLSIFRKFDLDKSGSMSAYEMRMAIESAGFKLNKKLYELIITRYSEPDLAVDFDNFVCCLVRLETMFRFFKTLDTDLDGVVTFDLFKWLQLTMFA
Method in brief: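 Calpain assay in 25 mM Tris, pH 8.0, with 10 mM CaCl₂ and 5% DMSO. […] hydrolysis was read as initial velocity (t = 30-60 s) after a 30 s delay, at room temperature. Five or more inhibitor concentrations (not above 2 × K_obs) were used at two fixed substrate levels. Ki came from Dixon plots (1/v vs I) averaged over triplicates.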

[2] = molecular target: Cathepsin B (Bos taurus, UniProt P07688); test: Inhibition of bovine cathepsin B
Method in brief: (§1)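 Bovine or human cathepsin B, assayed in 20 mM sodium acetate, pH 5.2, with 0.5 mM dithiothreitol and 2% DMSO. The two enzyme sources were used interchangeably. Ki was taken from Dixon plots, with triplicate assays plotted as 1/v versus inhibitor concentration.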

[3] = molecular target: Cathepsin B (Homo sapiens, UniProt P07858); test: Inhibition of human cathepsin B; method in brief: as §1
[4] = organism: Rattus norvegicus;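 also: measured as membrane permeability of platelets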

| Ki [1] | Ki [2] | Ki [3] | Compound | IC [4] |
| --- | --- | --- | --- | --- |
| 100 nM | 210 nM |  | CCC(NC(=O)C(CC(C)C)NC(=O)OCc1ccccc1)C(=O)C(=O)NCC(O)c1ccc(Oc2ccccc2)cc1 (stereo unspecified) |  |
| 330 nM | 72 nM |  | CCC(NC(=O)C(CC(C)C)NC(=O)OCc1ccccc1)C(=O)C(=O)NCC(O)c1ccc(N(C)C)cc1 (stereo unspecified) |  |
| 310 nM |  | 8000 nM | CCC(NC(=O)C(CC(C)C)NC(=O)OCc1ccccc1)C(=O)C(=O)NCCCN1CCc2ccccc2C1 (stereo unspecified) |  |
|  |  | 1200 nM | CCC(NC(=O)C(CC(C)C)NC(=O)OCc1ccccc1)C(=O)C(=O)NCCc1cccn1C (stereo unspecified) |  |
| 1400 nM | 350 nM |  | CCNC(=O)C(=O)C(CC)NC(=O)C(CC(C)C)NC(=O)c1cnccn1 (stereo unspecified) |  |
| 5000 nM | 550 nM |  | CCNC(=O)C(=O)C(CC)NC(=O)C(CC(C)C)NC(=O)C(c1ccccc1)c1ccccc1 (stereo unspecified) |  |
| 130 nM | 450 nM |  | CCC(NC(=O)C(CC(C)C)NC(=O)OCc1ccccc1)C(=O)C(=O)NCc1ccc2ccccc2n1 (stereo unspecified) |  |
| 760 nM |  | 3800 nM | CC(C)CC(NC(=O)C(c1ccccc1)c1ccccc1)C(=O)NC(Cc1ccccc1)C(=O)C(=O)NCCCN1CCOCC1 (stereo unspecified) |  |
| 220 nM | 230 nM |  | CC(C)CC(NC(=O)OCc1ccccc1)C(=O)NC(Cc1ccccc1)C(=O)C(=O)NCCNC(=O)CCCC[C@@H]1SC[C@@H]2NC(=O)N[C@@H]21 (stereo partly specified) |  |
| 180 nM | 120 nM |  | CC(C)CC(NC(=O)OCc1ccccc1)C(=O)NC(Cc1ccccc1)C(=O)C(=O)NCC(O)c1cccc(Oc2cccc(C(F)(F)F)c2)c1 (stereo unspecified) |  |
| 19 nM |  | 750 nM | CCCC(NC(=O)C(CC(C)C)NC(=O)OCc1ccccc1)C(=O)C(=O)NCc1ccccn1 (stereo unspecified) |  |
| 1300 nM | 880 nM |  | CCNC(=O)C(=O)C(CC)NC(=O)C(CC(C)C)NC(=O)c1cccnc1 (stereo unspecified) |  |
| 300 nM |  | 350 nM | CCNC(=O)C(=O)C(CC)NC(=O)C(CC(C)C)NC(=O)Cc1cccc2ccccc12 (stereo unspecified) |  |
| 110 nM |  | 310 nM | CCC(NC(=O)C(CC(C)C)NC(=O)OCc1ccccc1)C(=O)C(=O)NCCc1cccc(OC)c1 (stereo unspecified) |  |
| 350 nM | 570 nM |  | CNC(=O)C(=O)C(Cc1ccccc1)NC(=O)C(CC(C)C)NC(=O)OCc1ccccc1 (stereo unspecified) |  |
| 120 nM |  | 440 nM | CCC(NC(=O)C(CC(C)C)NC(=O)OCc1ccccc1)C(=O)C(=O)NCCc1ccc(OC)cc1 (stereo unspecified) |  |
|  |  |  | CCC(NC(=O)C(CC(C)C)NC(=O)C(c1ccccc1)c1ccccc1)C(=O)C(=O)NCc1ccccn1 (stereo unspecified) | 88 µM |
| 200 nM | 2100 nM |  | CC(C)CC(NC(=O)OCc1ccccc1)C(=O)NC(Cc1ccccc1)C(=O)C(=O)NCC(O)c1ccc(Oc2ccccc2)cc1 (stereo unspecified) |  |
| 120 nM | 63 nM |  | CCC(NC(=O)C(CC(C)C)NC(=O)OCc1ccccc1)C(=O)C(=O)NCC(O)c1cccc2ccccc12 (stereo unspecified) |  |
| 240 nM | 120 nM |  | CCC(NC(=O)C(CC(C)C)NC(=O)OCc1ccccc1)C(=O)C(=O)NCC(O)c1ccc(OC)cc1 (stereo unspecified) |  |

| Ki [1] | Ki [2] | Ki [3] | Compound | IC [4] |
| --- | --- | --- | --- | --- |
| 900 nM | 120 nM |  | CCC(NC(=O)C(CC(C)C)NC(=O)OCc1ccccc1)C(=O)C(=O)NCC(O)c1cccc(Oc2ccccc2)c1 (stereo unspecified) |  |
| 650 nM | 660 nM |  | CCC(NC(=O)C(CC(C)C)NC(=O)OCc1ccccc1)C(=O)C(=O)NCCNC(=O)CCCC[C@@H]1SC[C@@H]2NC(=O)N[C@@H]21 (stereo partly specified) |  |
| 270 nM | 100 nM |  | CCC(NC(=O)C(CC(C)C)NC(=O)OCc1ccccc1)C(=O)C(=O)NCC(O)c1cccc(Oc2ccc(Cl)c(Cl)c2)c1 (stereo unspecified) |  |
| 650 nM |  | 800 nM | CC(C)CC(NC(=O)OCc1ccccc1)C(=O)NC(Cc1ccccc1)C(=O)C(=O)NCc1ccccn1 (stereo unspecified) |  |
| 410 nM |  |  | CCC(NC(=O)C(CC(C)C)NC(=O)OCc1ccccc1)C(=O)C(=O)NCCc1ccccn1 (stereo unspecified) | 70 µM |
| 590 nM | 640 nM |  | CC(C)CC(NC(=O)OCc1ccccc1)C(=O)NC(Cc1ccccc1)C(=O)C(=O)NCC(O)c1cccc(Oc2ccc(Cl)c(Cl)c2)c1 (stereo unspecified) |  |
| 480 nM | 20000 nM |  | CC(C)CC(NC(=O)OCc1ccccc1)C(=O)NC(Cc1ccccc1)C(=O)C(=O)NCC(O)c1ccc(OCc2ccccc2)c(OCc2ccccc2)c1 (stereo unspecified) |  |
| 850 nM | 1200 nM |  | CCNC(=O)C(=O)C(CC)NC(=O)C(CC(C)C)NC(=O)c1ccco1 (stereo unspecified) |  |
| 380 nM | 220 nM |  | CCC(NC(=O)C(CC(C)C)NC(=O)OCc1ccccc1)C(=O)C(=O)NCC(O)c1cc(OC)c(OC)c(OC)c1 (stereo unspecified) |  |
| 460 nM | 140 nM |  | CC(C)CC(NC(=O)OCc1ccccc1)C(=O)NC(Cc1ccccc1)C(=O)C(=O)NCC(O)c1cccc(C(F)(F)F)c1 (stereo unspecified) |  |
| 600 nM | 640 nM |  | CC(C)CC(NC(=O)OCc1ccccc1)C(=O)NC(Cc1ccccc1)C(=O)C(=O)NCC(O)c1cccc(Oc2ccccc2)c1 (stereo unspecified) |  |
| 280 nM | 330 nM |  | CCC(NC(=O)C(CC(C)C)NC(=O)OCc1ccccc1)C(=O)C(=O)NC (stereo unspecified) |  |
| 110 nM |  | 340 nM | CC(C)CC(NC(=O)OCc1ccccc1)C(=O)NC(Cc1ccccc1)C(=O)C(=O)NCc1ccc2ccccc2n1 (stereo unspecified) |  |
| 800 nM |  | 2300 nM | CCC(NC(=O)C(CC(C)C)NC(=O)C(c1ccccc1)c1ccccc1)C(=O)C(=O)NCCCN1CCOCC1 (stereo unspecified) |  |
|  |  |  | CCCNC(=O)C(=O)C(CC)NC(=O)C(CC(C)C)NC(=O)OCc1ccccc1 (stereo unspecified) | 70 µM |
|  | 190 nM |  | CCC(NC(=O)C(CC(C)C)NC(=O)OCc1ccccc1)C(=O)C(=O)NCC(OC)OC (stereo unspecified) |  |
| 10000 nM | 240 nM |  | CC(C)CC(NC(=O)C(c1ccccc1)c1ccccc1)C(=O)NC(Cc1ccccc1)C(=O)C(=O)NCC(O)c1ccccc1 (stereo unspecified) |  |
| 1900 nM | 220 nM |  | CCNC(=O)C(=O)C(CC)NC(=O)C(CC(C)C)NC(=O)CCc1ccccc1 (stereo unspecified) |  |
| 350 nM | 110 nM |  | CCC(NC(=O)C(CC(C)C)NC(=O)OCc1ccccc1)C(=O)C(=O)NCC(O)c1cccc(C(F)(F)F)c1 (stereo unspecified) |  |
| 70 nM | 300 nM |  | CCC(NC(=O)C(CC(C)C)NC(=O)OCc1ccccc1)C(=O)C(=O)NCC(O)c1cccc(Oc2cccc(C(F)(F)F)c2)c1 (stereo unspecified) |  |

| Ki [1] | Ki [2] | Ki [3] | Compound | IC [4] |
| --- | --- | --- | --- | --- |
| 290 nM |  | 9900 nM | CCC(NC(=O)C(CC(C)C)NC(=O)OCc1ccccc1)C(=O)C(=O)NCCCn1ccnc1 (stereo unspecified) |  |
| 380 nM | 140 nM |  | CC(C)CC(NC(=O)OCc1ccccc1)C(=O)NC(Cc1ccccc1)C(=O)C(=O)NCCCN1CCCc2ccccc21 (stereo unspecified) |  |
|  | 110 nM |  | CCOC(CNC(=O)C(=O)C(CC)NC(=O)C(CC(C)C)NC(=O)OCc1ccccc1)OCC (stereo unspecified) |  |
| 220 nM |  | 4500 nM | CC(C)CC(NC(=O)OCc1ccccc1)C(=O)NC(Cc1ccccc1)C(=O)C(=O)NCCCN1CCc2ccccc2C1 (stereo unspecified) |  |
| 32000 nM | 1700 nM |  | CCC(NC(=O)C(CC(C)C)NC(=O)OCc1ccccc1)C(=O)C(=O)NCc1nc2c(c(=O)n(C)c(=O)n2C)n1C (stereo unspecified) |  |
| 620 nM | 310 nM |  | CC(C)CC(NC(=O)OCc1ccccc1)C(=O)NC(Cc1ccccc1)C(=O)C(=O)NCC(O)c1ccc(N(C)C)cc1 (stereo unspecified) |  |
|  | 380 nM |  | CC(C)CC(NC(=O)OCc1ccccc1)C(=O)NC(Cc1ccccc1)C(=O)C(=O)NCC(O)c1ccc(OCc2ccccc2)cc1 (stereo unspecified) |  |
|  | 96 nM |  | CCNC(=O)C(=O)C(CC)NC(=O)C(CC(C)C)NC(=O)c1ccc2ccccc2n1 (stereo unspecified) |  |
| 50 nM | 150 nM |  | CCC(NC(=O)C(CC(C)C)NC(=O)OCc1ccccc1)C(=O)C(=O)NCC(O)c1c(F)c(F)c(F)c(F)c1F (stereo unspecified) |  |
| 80 nM | 110 nM |  | CCC(NC(=O)C(CC(C)C)NC(=O)OCc1ccccc1)C(=O)C(=O)NCC(O)c1ccc(OCc2ccccc2)cc1 (stereo unspecified) |  |
| 350 nM | 220 nM |  | CCNC(=O)C(=O)C(CC)NC(=O)C(CC(C)C)NC(=O)c1nccc2ccccc12 (stereo unspecified) |  |
| 370 nM | 94 nM |  | CCC(NC(=O)C(CC(C)C)NC(=O)OCc1ccccc1)C(=O)C(=O)NCCCN1CCCc2ccccc21 (stereo unspecified) |  |
| 250 nM |  | 300 nM | CCC(NC(=O)C(CC(C)C)NC(=O)OCc1ccccc1)C(=O)C(=O)NCc1nccc2ccccc12 (stereo unspecified) |  |
| 230 nM | 320 nM |  | CCC(NC(=O)C(CC(C)C)NC(=O)OCc1ccccc1)C(=O)C(=O)NCC(O)c1ccc(OCc2ccccc2)c(OCc2ccccc2)c1 (stereo unspecified) |  |
| 350 nM | 63 nM |  | CCC(NC(=O)C(CC(C)C)NC(=O)OCc1ccccc1)C(=O)C(=O)NCC(O)c1ccc2ccccc2c1 (stereo unspecified) |  |
| 7800 nM | 3400 nM |  | CCCC(NC(=O)C(CC(C)C)NC(=O)OCc1ccccc1)C(=O)C(=O)NCC(O)c1ccccc1 (stereo unspecified) |  |
| 700 nM | 210 nM |  | CC(C)CC(NC(=O)OCc1ccccc1)C(=O)NC(Cc1ccccc1)C(=O)C(=O)NCC(O)c1c(F)c(F)c(F)c(F)c1F (stereo unspecified) |  |
| 130 nM |  | 630 nM | CCC(NC(=O)C(CC(C)C)NC(=O)OCc1ccccc1)C(=O)C(=O)NCCc1ccccc1OC (stereo unspecified) |  |
| 7900 nM | 4300 nM |  | CCNC(=O)C(=O)C(CC)NC(=O)C(CC(C)C)NC(=O)N1CCOCC1 (stereo unspecified) |  |
